This is an account of results in paper PMC8547165 (Environmental science & technology, 2021).

Data set [1] is described as follows: QAC levels in human blood. Conditions: human serum, n = 111; for Median concentration: non-detects = 1/2 MDL. The class given is in vivo.
Data set [2] in a line: Hepatic clearance in vitro-in vivo extrapolation. Set-up: species or system human. The following applies: IVIVE. The method, boiled down:
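Human liver microsomes (1 mg/mL) in 50 mM phosphate pH 7.4 with 3 mM MgCl2, 0.5 uM substrate, 0.5% DMSO, NADPH-generating system, 37 °C, triplicate, stopped at 0–3 h; depletion fitted mono-exponentially for CLin vitro. Unbound fraction from NSB-corrected serum ultrafiltration and 60-min blood/serum ratio. Scaled by 34 mg microsomal protein/g liver, hepatic blood flow 42.6 mL/h/g liver.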

A value given as a limit tells only on which side of the number the result lay.

On to `CCCCCCCCCCCC[N+](C)(C)C` [C12-ATMAC], for which, in data set [1] (before COVID-19 (2019)), the Maximum concentration is 8.55 ng/mL, the Minimum concentration result is listed as “<MDL” and the Median concentration is listed as 0.981 ng/mL. Besides, in data set [1] (during COVID-19 (2020)), the Maximum concentration was determined as 6.84 ng/mL, the Minimum concentration result is on record as “<MDL” and the Median concentration stood at 0.612 ng/mL. Also, the “Fold lower CLinvivo than C14- and C16-ATMACs” value in data set [2] is reported as 2-4 times.

For the compound `CCCCCCCCCCCC[N+](C)(C)Cc1ccccc1` [C12-BAC], in data set [1] (before COVID-19 (2019)), the Maximum concentration came out at 1.40 ng/mL, the Minimum concentration result is reported as “<MDL” and the Median concentration was 0.289 ng/mL. Further, in data set [1] (during COVID-19 (2020)), the Maximum concentration is listed as 22.1 ng/mL, the Minimum concentration result is recorded as “<MDL” and the Median concentration is 0.634 ng/mL.

On to `CCCCCCCCCCCCCCCCCC[N+](C)(C)C` [C18-ATMAC], for which, in data set [1] (before COVID-19 (2019)), the Maximum concentration is 0.171 ng/mL, the Minimum concentration result was “<MDL” and the Median concentration result is “<MDL”. For the same compound, in data set [1] (during COVID-19 (2020)), the Maximum concentration amounted to 3.62 ng/mL, the Minimum concentration result was “<MDL” and the Median concentration result is reported as “<MDL”.

For `CCCCCCCCCC[N+](C)(C)Cc1ccccc1` [C10-BAC], in data set [1] (before COVID-19 (2019)), the Maximum concentration was 0.166 ng/mL, the Minimum concentration result is reported as “<MDL” and the Median concentration result is given as “<MDL”. Moreover, in data set [1] (during COVID-19 (2020)), the Maximum concentration is given as 1.45 ng/mL, the Minimum concentration result was “<MDL” and the Median concentration result was “<MDL”.

`CCCCCCCC[N+](C)(C)Cc1ccccc1` [C8-BAC]: in data set [1] (before COVID-19 (2019)), the Maximum concentration worked out at 0.196 ng/mL, the Minimum concentration entry was “<MDL” and the Median concentration entry is reported as “<MDL”. For the same compound, in data set [1] (during COVID-19 (2020)), the Maximum concentration is recorded as 0.433 ng/mL, the Minimum concentration result is “<MDL” and the Median concentration is 0.055 ng/mL.

For the compound `CCCCCCCCCCCCCCCC[N+](C)(C)CCCCCCCCCCCCCCCC` [C16-DDAC], in data set [1] (before COVID-19 (2019)), the Maximum concentration came out at 0.142 ng/mL, the Minimum concentration entry is “<MDL” and the Median concentration result was “<MDL”. Moreover, in data set [1] (during COVID-19 (2020)), the Maximum concentration amounted to 0.576 ng/mL, the Minimum concentration result is “<MDL” and the Median concentration entry is recorded as “<MDL”.

Turning to `CCCCCCCCCCCCCC[N+](C)(C)C` [C14-ATMAC], in data set [1] (before COVID-19 (2019)), the Maximum concentration worked out at 1.86 ng/mL, the Minimum concentration result is “<MDL” and the Median concentration was 0.667 ng/mL. In data set [1] (during COVID-19 (2020)), the Maximum concentration amounted to 3.75 ng/mL, the Minimum concentration entry is on record as “<MDL” and the Median concentration is 0.929 ng/mL.

Turning to `CCCCCCCCCCCCCCCC[N+](C)(C)Cc1ccccc1` [C16-BAC], in data set [1] (before COVID-19 (2019)), the Maximum concentration stood at 0.800 ng/mL, the Minimum concentration result is listed as “<MDL” and the Median concentration is on record as 0.080 ng/mL. In data set [1] (during COVID-19 (2020)), the Maximum concentration was determined as 16.4 ng/mL, the Minimum concentration entry is “<MDL” and the Median concentration was determined as 0.346 ng/mL.

Turning to `CCCCCCCCCC[N+](C)(C)CCCCCCCCCC` [C10-DDAC], in data set [1] (before COVID-19 (2019)), the Maximum concentration was 0.206 ng/mL, the Minimum concentration entry is on record as “<MDL” and the Median concentration result is given as “<MDL”. For the same compound, in data set [1] (during COVID-19 (2020)), the Maximum concentration stood at 0.620 ng/mL, the Minimum concentration entry is given as “<MDL” and the Median concentration was 0.089 ng/mL.

For the compound `CCCCCCCCCCCCCC[N+](C)(C)CCCCCCCCCCCCCC` [C14-DDAC], in data set [1] (before COVID-19 (2019)), the Maximum concentration stood at 0.522 ng/mL, the Minimum concentration result was “<MDL” and the Median concentration entry is listed as “<MDL”. In addition, in data set [1] (during COVID-19 (2020)), the Maximum concentration was determined as 0.795 ng/mL, the Minimum concentration entry was “<MDL” and the Median concentration entry is “<MDL”.

Take `CCCCCCCC[N+](C)(C)CCCCCCCC` [C8-DDAC]: in data set [1] (before COVID-19 (2019)), the Maximum concentration turned out to be 0.447 ng/mL, the Minimum concentration result was “<MDL” and the Median concentration result is “<MDL”. In addition, in data set [1] (during COVID-19 (2020)), the Maximum concentration was determined as 0.219 ng/mL, the Minimum concentration entry was “<MDL” and the Median concentration entry is recorded as “<MDL”.

`CCCCCCCCCCCCCC[N+](C)(C)Cc1ccccc1` [C14-BAC]: in data set [1] (before COVID-19 (2019)), the Maximum concentration is given as 2.36 ng/mL, the Minimum concentration result was “<MDL” and the Median concentration was 0.490 ng/mL. Moreover, in data set [1] (during COVID-19 (2020)), the Maximum concentration turned out to be 40.1 ng/mL, the Minimum concentration result is on record as “<MDL” and the Median concentration was found to be 1.14 ng/mL.

In the case of `CCCCCCCCCCCCCCCCCC[N+](C)(C)CCCCCCCCCCCCCCCCCC` [C18-DDAC], in data set [1] (before COVID-19 (2019)), the Maximum concentration is listed as 5.77 ng/mL, the Minimum concentration entry is “<MDL” and the Median concentration entry is given as “<MDL”. In data set [1] (during COVID-19 (2020)), the Maximum concentration is listed as 5.35 ng/mL, the Minimum concentration entry was “<MDL” and the Median concentration result is reported as “<MDL”.

As for `CCCCCCCCCCCCCCCC[N+](C)(C)C` [C16-ATMAC], in data set [1] (before COVID-19 (2019)), the Maximum concentration was 5.65 ng/mL, the Minimum concentration entry was “<MDL” and the Median concentration result is recorded as “<MDL”. Moreover, in data set [1] (during COVID-19 (2020)), the Maximum concentration is recorded as 3.53 ng/mL, the Minimum concentration entry is “<MDL” and the Median concentration came to 0.966 ng/mL.

In the case of `CCCCCCCCCCCCCCCCCC[N+](C)(C)Cc1ccccc1` [C18-BAC], in data set [1] (before COVID-19 (2019)), the Maximum concentration is reported as 2.14 ng/mL, the Minimum concentration entry was “<MDL” and the Median concentration result was “<MDL”. For the same compound, in data set [1] (during COVID-19 (2020)), the Maximum concentration was 1.41 ng/mL, the Minimum concentration entry is reported as “<MDL” and the Median concentration was 0.180 ng/mL.
